One test has as its system Cryptococcus neoformans. Put plainly: Antifungal activity against Cryptococcus neoformans ATCC 90112. Format: functional.
The subject of a further test is Candida albicans. Put plainly: Antifungal activity against Candida albicans ATCC 10231. Format: functional.
The next test concerns the target T1, Phospholipase B (Cryptococcus neoformans, UniProt Q9P8P2).
T1 sequence (Q9P8P2 whole entry): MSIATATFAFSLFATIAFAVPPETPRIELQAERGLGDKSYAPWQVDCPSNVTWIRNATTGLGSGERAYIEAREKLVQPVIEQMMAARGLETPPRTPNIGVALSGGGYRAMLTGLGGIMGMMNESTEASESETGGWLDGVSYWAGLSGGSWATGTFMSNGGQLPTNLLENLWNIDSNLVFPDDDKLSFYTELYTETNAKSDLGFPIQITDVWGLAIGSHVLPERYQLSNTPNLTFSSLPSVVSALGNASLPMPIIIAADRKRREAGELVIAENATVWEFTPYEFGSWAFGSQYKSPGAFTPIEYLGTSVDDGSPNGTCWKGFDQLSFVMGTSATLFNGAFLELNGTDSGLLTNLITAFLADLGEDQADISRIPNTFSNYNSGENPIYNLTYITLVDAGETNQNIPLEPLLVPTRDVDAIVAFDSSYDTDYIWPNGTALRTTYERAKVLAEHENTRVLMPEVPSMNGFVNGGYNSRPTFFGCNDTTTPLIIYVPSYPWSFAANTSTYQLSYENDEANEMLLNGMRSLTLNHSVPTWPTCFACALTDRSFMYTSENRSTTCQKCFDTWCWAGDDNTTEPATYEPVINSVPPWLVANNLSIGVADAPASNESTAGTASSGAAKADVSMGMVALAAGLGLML
Put plainly: Inhibition of Cryptococcus neoformans H99 PLB1activity. Summed up: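 Secreted enzyme from C. neoformans var. grubii H99 grown 72 h on SDA at 30 °C; cells washed and held 24 h at 37 °C in imidazole buffer pH 5.5, and the cell-free supernatant was used. Radiometric assay at 37 °C, pH 4.0 imidazole acetate, with 1 µg protein, 800 µM DPPC plus [14C]DPPC, for 22 min. Lipids were separated by TLC. Compounds at 0.25–250 µM in triplicate, with inhibition relative to the inhibitor-free control.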

Test [1] concerns the target Phospholipase A2, major isoenzyme (Sus scrofa) (UniProt P00592). Nature of the test: Inhibition of porcine pancreatic PLA2 activity at 250 uM. Summed up: (§1)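 Porcine pancreatic PLA2 was diluted in 10 mM Tris/HCl with 10 mM CaCl2, pH 8.2. It was run in the same radiometric assay as the fungal enzyme at 37 °C, using 800 µM DPPC with [14C]DPPC, for a 1 h reaction. Compounds were tested at 250, 25, 2.5 and 0.25 µM final, and inhibition was relative to the inhibitor-free control.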

For test [2], the system named is RBCs. Nature of the test: Hemolytic activity as a measure of cytotoxicity against human red blood cells at 350 uM. Format: functional, Erythrocyte.
In test [3] the test system is RBCs. Nature of the test: Hemolytic activity as a measure of cytotoxicity against human red blood cells at 175 uM. Format: functional, Erythrocyte.
Test [4] deals with RBCs. Put plainly: Hemolytic activity as a measure of cytotoxicity against human red blood cells at 87.5 uM. Format: functional, Erythrocyte.
Test [5] concerns RBCs. Nature of the test: Hemolytic activity as a measure of cytotoxicity against human red blood cells at 35 uM. Format: functional, Erythrocyte.
In test [6] the test system is RBCs. Nature of the test: Hemolytic activity as a measure of cytotoxicity against human red blood cells at 3.5 uM. Format: functional, Erythrocyte.
In test [7] the target is Phospholipase A2, major isoenzyme (Sus scrofa) (UniProt P00592). Put plainly: Inhibition of porcine pancreatic PLA2 activity at 25 uM and below. Summed up:
as §1

A further test deals with Aspergillus flavus. Nature of the test: Antifungal activity against Aspergillus flavus ATCC 204 304. Format: functional.
Another test has as its system Lomentospora prolificans. Nature of the test: Antifungal activity against Scedosporium prolificans 1-003-040. Format: functional.
Another test deals with Scedosporium boydii. Put plainly: Antifungal activity against Scedosporium apiospermum 1-003-056. Format: functional.
In a further test the test system is Aspergillus fumigatus. Nature of the test: Antifungal activity against Aspergillus fumigatus ATCC 204 305. Format: functional.
The test system of a further test is Aspergillus terreus. Put plainly: Antifungal activity against Aspergillus terreus ATCC 03-232-378. Format: functional.
The test system of another test is Fusarium solani. Nature of the test: Antifungal activity against Fusarium solani 04-132-4207. Format: functional.
[8] abbreviates: Cryptococcus neoformans, ATCC 90112, read-out: MIC.
[9] abbreviates: Candida albicans, ATCC 10231, read-out: MIC.

≈ marks a conversion by molar mass, not a printed value. Calls of active or inactive are those of the source. The rule behind the calls is not given here.

The source of these data is ChEMBL document CHEMBL1148608, “Correlation of antifungal activity with fungal phospholipase inhibition using a series of bisquaternary ammonium salts” (J Med Chem, 2006).

Phospholipase A2, major isoenzyme (Sus scrofa), sequence (P00592 23-146 limits assumed): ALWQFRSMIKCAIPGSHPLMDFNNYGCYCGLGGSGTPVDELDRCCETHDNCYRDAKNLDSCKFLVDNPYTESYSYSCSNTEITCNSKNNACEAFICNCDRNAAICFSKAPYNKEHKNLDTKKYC

For `CC(C)CC[N+](CCCCCCCCCCCC[N+](CCC(C)C)(CCC(C)C)CCC(C)C)(CCC(C)C)CCC(C)C.[Cl-].[Cl-]`, the MIC in the test with Cryptococcus neoformans (setting [8]) stood at 4.4 µM; with Candida albicans (setting [9]), 2.2 µM. This compound also returned a half-maximal inhibitory concentration (IC50) at Phospholipase B above 7.5 µM. The compound also came in with an inhibition in [1] of 90%. Also, the Activity was determined as 100% in the test with RBCs [2]; 30% in the test on RBCs [3]; 4% in the test with RBCs [4]; 0% in the test on RBCs [5]; 0% in the test with RBCs [6]. For the same compound, in test [7], the inhibition result is “inactive”.
For the compound `CCCCCCCC[N+](CCCCCCCC)(CCCCCCCC)CCCCCCCCCCCC[N+](CCCCCCCC)(CCCCCCCC)CCCCCCCC`, the figures for the minimum inhibitory concentration (MIC) in the test with Cryptococcus neoformans (setting [8]) and in the test on Candida albicans (setting [9]) were 35 µM and 100 µM, respectively. The compound further displayed an IC50 against Phospholipase B above 250 µM.
Turning to `CCCC[N+](CCCC)(CCCC)CCCCCCCCCCCC[N+](CCCC)(CCCC)CCCC.[Cl-].[Cl-]`, the minimal inhibitory concentration (MIC) against Aspergillus flavus was 22 µM; in the test with Lomentospora prolificans, 5.5 µM; in the test on Scedosporium boydii it was 2.8 µM; in the test with Cryptococcus neoformans, 2.2 µM; in the test on Candida albicans, 5.5 µM; against Aspergillus fumigatus, 11 µM. Moreover, the minimal inhibitory concentration (MIC) against Aspergillus terreus and with Fusarium solani was 5.5 µM in each case. Also, the midpoint of inhibition against Phospholipase B, the IC50, lay at 10 µM. Moreover, the Activity with RBCs [2] is 100%; in the test on RBCs [3], 5%; with RBCs [4], 0%; with RBCs [5], 0%; in the test with RBCs [6] it was 0%.
On to `CCC[N+](CCC)(CCC)CCCCCCCCCCCC[N+](CCC)(CCC)CCC`, for which the MIC worked out at 5.5 µM in the test on Cryptococcus neoformans (setting [8]) and 10 µM in the test with Candida albicans (setting [9]). The compound further had a 50% inhibitory concentration (IC50) on Phospholipase B of 7 µM.
On to `CCCC[N+]1(CCCCCCCCCCCC[N+]2(CCCC)CCCC2)CCCC1.[Cl-].[Cl-]`, for which the MIC with Cryptococcus neoformans (setting [8]) and in the test on Candida albicans (setting [9]) was 88 µM in each case. The compound further showed an IC50 against Phospholipase B above 250 µM. Besides, the Activity in the test on RBCs [2], in the test on RBCs [3], with RBCs [4], in the test with RBCs [5] and in the test on RBCs [6] was 0% throughout.
As for `CCCC[P+](CCCC)(CCCC)CCCCCCCCCCCC[P+](CCCC)(CCCC)CCCC.[Br-].[Br-]`, the MIC in the test on Cryptococcus neoformans (setting [8]) was found to be 2.5 µM; in the test on Candida albicans (setting [9]), 8.8 µM. On Phospholipase B, this compound yielded an IC50 above 25 µM. In addition, the Activity in the test on RBCs [2] is recorded as 15%; in the test on RBCs [3], 0%; in the test on RBCs [4] it was 0%; in the test on RBCs [5], 0%; in the test with RBCs [6], 0%.
Take `C[N+]1(CCCCCCCCCCCC[N+]2(C)CCCC2)CCCC1`: the minimal inhibitory concentration (MIC) in the test on Cryptococcus neoformans (setting [8]) and in the test on Candida albicans (setting [9]) was 175 µM throughout. At Phospholipase B, this compound displayed a half-maximal inhibitory concentration (IC50) above 250 µM.
For `C[N+](C)(C)CCCCCCCCCC[N+](C)(C)C.[Br-].[Br-]` [DECAMETHONIUM BROMIDE], the minimal inhibitory concentration (MIC) in the test with Cryptococcus neoformans (setting [8]) and with Candida albicans (setting [9]) was at least 350 µM in each case. The same compound returned an IC50 against Phospholipase B above 250 µM. In addition, the Activity with RBCs [2], with RBCs [3], with RBCs [4], with RBCs [5] and with RBCs [6] was 0% each time.
On to `C[C@@H]1[C@H](O)[C@@H](C)/C=C/C=C/C=C/C=C/C=C/C=C/C=C/[C@H](O[C@@H]2O[C@H](C)[C@@H](O)[C@H](N)[C@@H]2O)C[C@@H]2O[C@](O)(C[C@@H](O)C[C@@H](O)[C@H](O)CC[C@@H](O)C[C@@H](O)CC(=O)O[C@H]1C)C[C@H](O)[C@H]2C(=O)O` [AMPHOTERICIN B], for which the minimal inhibitory concentration (MIC) was 0.54 µM (≈ 0.499 µg/mL) in the test with Aspergillus flavus; 4.3 µM (≈ 3.97 µg/mL) in the test with Lomentospora prolificans; 0.54 µM (≈ 0.499 µg/mL) in the test on Scedosporium boydii; 0.54 µM (≈ 0.499 µg/mL) in the test on Cryptococcus neoformans (setting [8]); 0.54 µM (≈ 0.499 µg/mL) in the test on Candida albicans (setting [9]); 0.54 µM (≈ 0.499 µg/mL) against Aspergillus fumigatus. In addition, the MIC with Aspergillus terreus is 1.1 µM (≈ 1.02 µg/mL); in the test with Fusarium solani, 0.27 µM (≈ 0.25 µg/mL).
For `CC[N+](CC)(CC)CCCCCCCCCCCC[N+](CC)(CC)CC`, the MIC was determined as 11 µM in the test with Cryptococcus neoformans (setting [8]) and 22 µM with Candida albicans (setting [9]). The compound further gave an IC50 against Phospholipase B above 250 µM.
Take `C[N+](C)(C)CCCCCCCCCCCC[N+](C)(C)C.[Br-].[Br-]`: the minimal inhibitory concentration (MIC) in the test with Cryptococcus neoformans (setting [8]) and with Candida albicans (setting [9]) was 175 µM in each case. Besides, the IC50 at Phospholipase B was above 250 µM. The inhibition entry in test [1] and in [7] was “inactive” each time. Further, the Activity in the test on RBCs [2], in the test on RBCs [3], in the test on RBCs [4], in the test on RBCs [5] and in the test on RBCs [6] was 0% in each case.
`CCCCC[N+](CCCCC)(CCCCC)CCCCCCCCCCCC[N+](CCCCC)(CCCCC)CCCCC.[Br-].[Br-]`: the MIC with Cryptococcus neoformans (setting [8]) and in the test on Candida albicans (setting [9]) was 5.5 µM throughout. The compound further displayed an IC50 against Phospholipase B of 3.5 µM. Moreover, the inhibition in test [1] came out at 90%. For the same compound, the Activity with RBCs [2] came to 100%; in the test with RBCs [3] it was 5%; in the test with RBCs [4], 0%; with RBCs [5], 0%; in the test on RBCs [6] it was 0%. For the same compound, the inhibition entry in [7] was “inactive”.
`C[N+]1(CCCCCCCCCCCC[N+]2(C)CCOCC2)CCOCC1`: the MIC came out at 44 µM in the test on Cryptococcus neoformans (setting [8]) and 88 µM in the test with Candida albicans (setting [9]). This compound also registered an IC50 on Phospholipase B above 250 µM.
In the case of `C(CCCCCC[N+]12CCC(CC1)CC2)CCCCC[N+]12CCC(CC1)CC2`, the minimum inhibitory concentration (MIC) is 350 µM in the test with Cryptococcus neoformans (setting [8]) and at least 350 µM with Candida albicans (setting [9]). This compound also displayed an IC50 on Phospholipase B above 250 µM.
Consider `CCCCCC[N+](CCCCCC)(CCCCCC)CCCCCCCCCCCC[N+](CCCCCC)(CCCCCC)CCCCCC`, for which the minimum inhibitory concentration (MIC) with Cryptococcus neoformans (setting [8]) was determined as 17.5 µM; in the test with Candida albicans (setting [9]) it was 8.8 µM. This compound also gave a half-inhibitory concentration (IC50) on Phospholipase B of 7.5 µM. Also, the inhibition in test [1] was found to be 90%. Besides, in [7], the inhibition entry is “inactive”.
With `CCCC[N+](CCCC)(CCCC)CCCCCCCCCCCC[N+](CCCC)(CCCC)CCCC` [listing 1 of 2 here], the MIC is 2.2 µM in the test with Cryptococcus neoformans (setting [8]) and 5.5 µM in the test with Candida albicans (setting [9]).
Take `CCCC[N+](CCCC)(CCCC)CCCCCCCCCCCC[N+](CCCC)(CCCC)CCCC` [listing 2 of 2 here]: the inhibition in [1] stood at 90%. For the same compound, the inhibition entry in test [7] is “inactive”.
